According to publication PMC11984575 (Neurobiology of Pain, 2025):
“Also recorded” adds a separate entry of the source.

Assays:
humanized NaV1.8 rats [1] = assay: CFA-induced thermal hyperalgesia; format: in vivo, rat; conditions: one hour post dosing; for hind paw withdrawal latency vs vehicle (thermal hyperalgesia): 24 h after CFA
Summary of the method: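 Male humanized NaV1.8 rats; baseline Hargreaves latency as mean of two trials, 20 s cutoff. CFA (50 μL, 1 mg/mL) given intraplantar into mid-plantar hind paw; latencies retested at 24 h. Rats then randomized to PO vehicle or test compound (1 or 10 mg/kg), or diclofenac 80 mg/kg ip. Latency read 1 h post-dose; blinded; n = 20/group; two-way ANOVA with Bonferroni; mean ± SD.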

rat NaV1.8 channels = conditions: cited from earlier work; for potency in rats: ref Gilchrist et al., 2024, Osteen et al., 2025
rat SNL model = conditions: cited from earlier work
NaV1.8 = conditions: blocks more current as stimulation rate increases; ref Payne et al., 2015; cited from earlier work
rodent NaV1.8 channel = rodent NaV1.8 channel (Rattus norvegicus, UniProt Q62968); format: cell-based
human NaV1.8 [2] = target: T1, human NaV1.8 (Homo sapiens, UniProt Q9Y5Y9); format: cell-based
human NaV1.8 [3] = target: T1, human NaV1.8; assay: Automated patch clamp; format: cell-based; conditions: train of 10 pulses at 1 Hz vs first pulse
human NaV1.1 = human NaV1.1 (Homo sapiens, UniProt P35498); assay: Automated patch clamp; format: cell-based
human NaV1.2 = human NaV1.2 (Homo sapiens, UniProt Q99250); assay: Automated patch clamp; format: cell-based
human NaV1.3 = human NaV1.3 (Homo sapiens, UniProt Q9NY46); assay: Automated patch clamp; format: cell-based
human NaV1.4 = human NaV1.4 (Homo sapiens, UniProt P35499); assay: Automated patch clamp; format: cell-based; conditions: vs human NaV1.8
human NaV1.5 = human NaV1.5 (Homo sapiens, UniProt Q14524); assay: Automated patch clamp; format: cell-based
human NaV1.6 = human NaV1.6 (Homo sapiens, UniProt Q9UQD0); assay: Automated patch clamp; format: cell-based
human NaV1.7 = human NaV1.7 (Homo sapiens, UniProt Q15858); assay: Automated patch clamp; format: cell-based
human NaV1.9 = human NaV1.9 (Homo sapiens, UniProt Q9UI33); assay: Automated patch clamp; format: cell-based
[4] = Rat plasma protein binding; format: in vitro ADME
[5] = target: Chimera 1: NaV1.5(1–711) – NaV1.8(660–890) – NaV1.5(940–2015) (Homo sapiens, UniProt Q14524+Q9Y5Y9); assay: QPatch II sodium currents of chimeric NaV channel in FS-293 HEK cells; format: cell-based
Summary of the method: (§1)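 Chimeric NaV1.5/NaV1.8 constructs electroporated into FS-293 HEK cells; currents recorded on QPatch II. External (mM): 150 NaCl, 5 KCl, 2 CaCl2, 1 MgCl2, 10 HEPES, 12 dextrose, pH 7.3 (NaOH), 330 Osm. Steps from −90 to +10 mV; IC50 by non-linear regression, bounds 0–1, Hill slope free.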

[6] = target: Chimera 2: NaV1.8(1–399) – NaV1.5(416–1199) – NaV1.8(1148–1956) (Homo sapiens, UniProt Q14524+Q9Y5Y9); assay: as above; format: cell-based; conditions: VSDII of NaV1.5 swapped into NaV1.8
Summary of the method: as §1

[7] = target: Chimera A: NaV1.5(1–770) – NaV1.8(719–751) – NaV1.5(804–2015) (Homo sapiens, UniProt Q14524+Q9Y5Y9); assay: as above; format: cell-based
Summary of the method: as §1

[8] = target: Chimera B: NaV1.8(1–718) – NaV1.5(771–803) – NaV1.8(752–1956) (Homo sapiens, UniProt Q14524+Q9Y5Y9); assay: as above; format: cell-based; conditions: VSDIIS3 of NaV1.5 in NaV1.8
Summary of the method: as §1

[9] = tested on: wild-type Sprague-Dawley rats; assay: Capsaicin nocifensive behavior; format: in vivo, rat; conditions: 10 mg/kg PO, 1 h before capsaicin
Summary of the method: (§2)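 Male rats, humanized or wild-type Sprague-Dawley, acclimated to chamber twice beforehand and 15 min on test day. Test compound given PO 1 h before intradermal capsaicin (25 μL, 0.01 %, in ethanol/Tween80/saline 20:7:73) into left hind paw. Flinches counted over 5 min; blinded, randomized order. Wild-type: n = 10/group, Student's t-test. Humanized dose-response: per-animal % inhibition of vehicle mean fitted against unbound plasma level (tail-vein blood post-test) for in vivo IC50.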

humanized NaV1.8 rats [10] = assay: Capsaicin nocifensive behavior; format: in vivo, rat
Summary of the method: as §2

humanized NaV1.8 rats [11] = assay: Spinal nerve ligation; format: in vivo, rat; conditions: one-hour post-dosing
Summary of the method: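 Male humanized NaV1.8 rats; baseline von Frey PWT (Up-Down, plantar) <9 g excluded. Under isoflurane, L6 transverse process removed; L5 spinal nerve tightly ligated and cut. After 1 week, PWT >6 g excluded. Day 1: PO vehicle (10 % Tween 80) or 10 mg/kg; after 4-day washout and reassessment, PO vehicle or 1 mg/kg. PWT read 1 h post-dose; blinded; mixed-effects model, Bonferroni; mean ± SD.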

[12] = Total plasma exposure in CFA and SNL studies; format: in vivo, rat; conditions: for Total plasma exposure: SNL study, approximately 1-hour post-dosing; for concentration at 4 h: rat, plasma, po
Summary of the method: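 Tail-vein blood for total plasma levels after PO test compound (1 or 10 mg/kg): in CFA rats at 4 h post-dose, in SNL rats right after mechanical testing, about 1 h post-dose.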

[13] = tested on: all other recombinant human NaV channel isoforms; conditions: highest concentrations tested (30–34 uM); ref Vardigan et al., 2024; cited from earlier work

T1 sequence (Q9Y5Y9 whole entry): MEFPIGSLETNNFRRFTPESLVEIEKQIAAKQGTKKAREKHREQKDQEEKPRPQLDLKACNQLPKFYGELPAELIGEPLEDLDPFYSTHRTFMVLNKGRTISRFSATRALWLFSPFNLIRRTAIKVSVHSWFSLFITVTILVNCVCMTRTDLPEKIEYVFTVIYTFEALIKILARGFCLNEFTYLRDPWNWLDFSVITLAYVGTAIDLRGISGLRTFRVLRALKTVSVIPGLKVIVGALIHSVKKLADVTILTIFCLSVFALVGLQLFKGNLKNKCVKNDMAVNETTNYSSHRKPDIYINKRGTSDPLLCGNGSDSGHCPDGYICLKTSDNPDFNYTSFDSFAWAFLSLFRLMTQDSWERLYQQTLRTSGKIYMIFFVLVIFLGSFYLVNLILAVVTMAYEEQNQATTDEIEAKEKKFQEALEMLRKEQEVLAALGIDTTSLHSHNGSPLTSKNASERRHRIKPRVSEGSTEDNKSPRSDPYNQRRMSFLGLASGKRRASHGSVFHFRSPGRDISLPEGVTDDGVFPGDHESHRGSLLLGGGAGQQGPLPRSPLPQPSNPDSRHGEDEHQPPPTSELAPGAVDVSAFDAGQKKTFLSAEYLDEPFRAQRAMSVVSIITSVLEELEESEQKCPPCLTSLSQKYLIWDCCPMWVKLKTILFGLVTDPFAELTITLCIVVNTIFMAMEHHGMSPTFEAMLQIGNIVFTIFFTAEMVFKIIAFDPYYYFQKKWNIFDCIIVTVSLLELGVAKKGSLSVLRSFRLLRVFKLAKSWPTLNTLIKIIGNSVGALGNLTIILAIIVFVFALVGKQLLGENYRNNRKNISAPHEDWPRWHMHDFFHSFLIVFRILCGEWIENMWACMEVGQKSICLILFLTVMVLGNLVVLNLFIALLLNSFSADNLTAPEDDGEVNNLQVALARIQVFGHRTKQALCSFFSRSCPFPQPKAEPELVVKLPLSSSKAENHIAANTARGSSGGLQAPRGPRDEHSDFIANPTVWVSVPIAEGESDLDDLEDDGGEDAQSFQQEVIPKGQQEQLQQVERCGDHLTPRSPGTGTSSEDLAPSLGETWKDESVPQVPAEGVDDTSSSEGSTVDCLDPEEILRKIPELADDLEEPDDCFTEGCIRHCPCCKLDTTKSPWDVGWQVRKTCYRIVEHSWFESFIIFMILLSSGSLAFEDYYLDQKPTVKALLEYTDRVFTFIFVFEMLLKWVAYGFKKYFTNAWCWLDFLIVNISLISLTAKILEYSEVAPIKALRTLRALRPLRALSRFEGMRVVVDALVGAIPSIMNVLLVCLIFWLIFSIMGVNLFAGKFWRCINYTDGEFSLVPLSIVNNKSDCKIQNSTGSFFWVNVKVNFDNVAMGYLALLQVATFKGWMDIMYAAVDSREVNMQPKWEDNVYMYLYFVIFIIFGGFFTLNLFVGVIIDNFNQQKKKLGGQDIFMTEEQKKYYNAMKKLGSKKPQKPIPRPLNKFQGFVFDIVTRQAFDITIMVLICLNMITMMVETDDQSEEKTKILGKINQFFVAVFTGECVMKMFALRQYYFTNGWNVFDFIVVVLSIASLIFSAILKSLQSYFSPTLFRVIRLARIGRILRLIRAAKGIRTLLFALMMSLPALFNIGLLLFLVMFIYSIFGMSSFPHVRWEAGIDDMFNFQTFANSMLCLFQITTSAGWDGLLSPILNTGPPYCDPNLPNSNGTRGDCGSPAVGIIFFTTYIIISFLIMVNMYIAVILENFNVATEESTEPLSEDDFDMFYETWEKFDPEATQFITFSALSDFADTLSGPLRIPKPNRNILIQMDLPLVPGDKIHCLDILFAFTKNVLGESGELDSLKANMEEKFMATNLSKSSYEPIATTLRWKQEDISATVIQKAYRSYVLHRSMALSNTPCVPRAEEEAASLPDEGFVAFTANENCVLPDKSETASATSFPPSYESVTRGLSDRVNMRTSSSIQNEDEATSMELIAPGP
Sequence of Chimera B: NaV1.8(1–718) – NaV1.5(771–803) – NaV1.8(752–1956) (Q9Y5Y9 1-718 limits assumed, change not shown): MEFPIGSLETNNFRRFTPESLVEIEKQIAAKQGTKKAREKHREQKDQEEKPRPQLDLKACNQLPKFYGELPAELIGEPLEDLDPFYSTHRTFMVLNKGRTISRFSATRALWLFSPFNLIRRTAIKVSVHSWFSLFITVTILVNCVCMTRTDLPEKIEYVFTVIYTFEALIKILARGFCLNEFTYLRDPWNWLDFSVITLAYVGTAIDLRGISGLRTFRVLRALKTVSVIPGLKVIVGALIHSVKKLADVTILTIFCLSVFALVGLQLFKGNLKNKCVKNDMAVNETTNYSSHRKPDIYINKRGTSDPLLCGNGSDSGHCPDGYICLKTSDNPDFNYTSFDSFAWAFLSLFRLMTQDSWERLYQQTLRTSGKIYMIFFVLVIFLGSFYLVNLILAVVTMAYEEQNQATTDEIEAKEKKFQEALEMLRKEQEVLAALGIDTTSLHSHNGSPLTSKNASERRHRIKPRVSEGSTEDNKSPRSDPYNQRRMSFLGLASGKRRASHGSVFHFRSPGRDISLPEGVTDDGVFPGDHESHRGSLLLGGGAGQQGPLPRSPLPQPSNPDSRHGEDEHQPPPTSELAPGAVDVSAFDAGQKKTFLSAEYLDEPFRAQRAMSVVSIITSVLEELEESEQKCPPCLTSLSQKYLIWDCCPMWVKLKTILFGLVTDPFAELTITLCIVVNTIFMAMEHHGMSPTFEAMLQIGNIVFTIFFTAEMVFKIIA
Sequence of Chimera B: NaV1.8(1–718) – NaV1.5(771–803) – NaV1.8(752–1956) (Q14524 771-803 limits assumed, change not shown): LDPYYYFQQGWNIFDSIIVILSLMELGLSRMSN
Sequence of Chimera B: NaV1.8(1–718) – NaV1.5(771–803) – NaV1.8(752–1956) (Q9Y5Y9 752-1956 limits assumed, change not shown): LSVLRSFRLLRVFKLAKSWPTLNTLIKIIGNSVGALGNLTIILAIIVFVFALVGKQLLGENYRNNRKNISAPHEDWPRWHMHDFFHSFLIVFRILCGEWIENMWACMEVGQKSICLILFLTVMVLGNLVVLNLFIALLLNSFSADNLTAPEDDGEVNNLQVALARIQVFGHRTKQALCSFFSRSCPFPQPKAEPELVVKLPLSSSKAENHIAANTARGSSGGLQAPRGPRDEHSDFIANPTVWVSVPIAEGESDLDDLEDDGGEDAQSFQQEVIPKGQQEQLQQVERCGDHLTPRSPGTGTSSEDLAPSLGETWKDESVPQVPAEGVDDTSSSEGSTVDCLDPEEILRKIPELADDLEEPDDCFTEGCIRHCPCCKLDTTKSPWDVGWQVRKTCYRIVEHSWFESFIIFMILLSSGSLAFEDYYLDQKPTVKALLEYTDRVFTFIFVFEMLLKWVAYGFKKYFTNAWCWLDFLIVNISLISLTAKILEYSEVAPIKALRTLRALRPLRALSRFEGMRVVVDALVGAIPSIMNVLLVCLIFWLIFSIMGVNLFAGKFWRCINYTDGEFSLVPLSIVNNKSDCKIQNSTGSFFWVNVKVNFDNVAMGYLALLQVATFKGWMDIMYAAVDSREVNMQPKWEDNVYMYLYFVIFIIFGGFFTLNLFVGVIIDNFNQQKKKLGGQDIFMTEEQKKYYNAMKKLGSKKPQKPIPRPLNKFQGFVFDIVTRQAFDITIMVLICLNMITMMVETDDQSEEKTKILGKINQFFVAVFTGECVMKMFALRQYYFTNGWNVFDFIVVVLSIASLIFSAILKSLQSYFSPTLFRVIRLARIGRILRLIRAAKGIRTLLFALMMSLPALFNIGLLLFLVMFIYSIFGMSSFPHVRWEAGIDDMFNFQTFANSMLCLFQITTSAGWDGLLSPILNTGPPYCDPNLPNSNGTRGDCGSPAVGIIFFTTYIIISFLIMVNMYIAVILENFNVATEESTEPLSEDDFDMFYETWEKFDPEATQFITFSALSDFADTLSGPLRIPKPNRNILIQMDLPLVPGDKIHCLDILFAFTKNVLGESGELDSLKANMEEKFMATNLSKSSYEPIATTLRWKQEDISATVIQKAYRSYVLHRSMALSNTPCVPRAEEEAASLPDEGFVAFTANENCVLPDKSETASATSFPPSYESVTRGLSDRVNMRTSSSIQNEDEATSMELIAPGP

In the case of `O=C(O)Cc1ccccc1Nc1c(Cl)cccc1Cl` [Diclofenac, reference compound], the “thermal hyperalgesia vs vehicle” value (humanized NaV1.8 rats [1]; 80 mg/kg intraperitoneal, positive control) is reported as “reversed thermal hyperalgesia”.

For `COc1c([C@H]2[C@H](C(=O)Nc3ccnc(C(N)=O)c3)O[C@@](C)(C(F)(F)F)[C@H]2C)ccc(F)c1F` [VX-548], the potency in rats (rat NaV1.8 channels) is listed as “reduced potency in rats”.

For `CNC(=O)c1ccc(-c2cc(Cl)cc(Cl)c2Cl)c(N)n1` [PF-01247324], the “neuropathic pain in rat SNL model” value (rat SNL model; rat, ref Payne et al., 2015) is listed as “reversed neuropathic pain in the rat SNL model” and the frequency dependency (NaV1.8) is listed as “demonstrates frequency dependency”.

For `COc1cc(NC(=O)c2ccc(-c3ccc(Cl)cc3)o2)cc(OC)c1` [Molecule A-803467], the SNL-induced mechanical allodynia (rat SNL model; rodents, ref Jarvis et al., 2007) is given as “demonstrated reversal of SNL-induced mechanical allodynia” and the “potency in wildtype rodents” value (rat NaV1.8 channels; ref Jarvis et al., 2007) is given as “exhibited reduced potency in wildtype rodents”.

For `Cc1cc(F)ccc1Oc1ncc(C(F)(F)F)cc1C(=O)Nc1cccc([S@](C)(=N)=O)c1` [LTGO-33], the potency in rats (rat NaV1.8 channels) is listed as “reduced potency in rats”.

For `Cc1ccc(C(=O)Nc2ccnc(S(N)(=O)=O)c2)c(N2CCCC(F)(F)CC2)n1` [MSD199, 2-(4,4-difluoroazepan-1-yl)-6-methyl-N-(2-sulfamoylpyridin-4-yl)-nicotinamide], the IC50 (rodent NaV1.8 channel) was 4.83 µM, the IC50 (human NaV1.8 [2]) was 0.0056 µM and the frequency dependency (human NaV1.8 [3]) was “does not display frequency dependency”. For the same compound, the IC50 (human NaV1.1) was over 33.6 µM, the IC50 (human NaV1.2) was over 33.6 µM and the IC50 (human NaV1.3) was over 33.6 µM. For the same compound, the “selectivity over recombinant human NaV1.4 channel” value (human NaV1.4) was about 2000 fold, the IC50 (human NaV1.5) was over 33.6 µM and the IC50 (human NaV1.6) was over 33.6 µM. For the same compound, the IC50 (human NaV1.7) was over 33.6 µM, the IC50 (human NaV1.9) was over 33 µM and the fraction unbound [4] was 0.15. For the same compound, the IC50 [5] was 0.0011 µM, the “sodium current inhibition, Chimera 2” value [6] was “disruption of sodium current inhibition” and the IC50 [7] was 0.0086 µM. The “potency, Chimera B” value [8] was “abolished the potency”, the “effect on capsaicin-induced nocifensive behavior” value [9] was “had no effect; also recorded: no observable impact” and the “nocifensive responses vs vehicle, dose-response” value (from here on “nocifensive responses vs vehicle”) (humanized NaV1.8 rats [10]; 1 mg/kg PO (Fig. 2C)) was “significantly lower than vehicle”. For the same compound, the “nocifensive responses vs vehicle” value (humanized NaV1.8 rats [10]; 3 mg/kg PO (Fig. 2C)) was “significantly lower than vehicle”, the “nocifensive responses vs vehicle” value (humanized NaV1.8 rats [10]; 10 mg/kg PO (Fig. 2C)) was “significantly lower than vehicle” and the “effect on capsaicin-induced nocifensive behavior” value (humanized NaV1.8 rats [10]; 10 mg/kg PO, 1 h before capsaicin (Fig. 2B), 10 mg/kg) was “significantly blocked”. For the same compound, the “hind paw withdrawal latency vs vehicle (thermal hyperalgesia)” value (humanized NaV1.8 rats [1]; 1 mg/kg PO) was “but not at 1 mg/kg, significantly increased”, the “hind paw withdrawal latency vs vehicle (thermal hyperalgesia)” value (humanized NaV1.8 rats [1]; 10 mg/kg PO) was “significantly increased” and the “paw withdrawal thresholds vs vehicle (mechanical allodynia)” value (humanized NaV1.8 rats [11]; 1 mg/kg PO) was “no significant antiallodynic effects; also recorded: did not significantly alter paw withdrawal thresholds”. The “paw withdrawal thresholds vs vehicle (mechanical allodynia)” value (humanized NaV1.8 rats [11]; 10 mg/kg PO) was “demonstrated significant antiallodynic effects; also recorded: significant reversal of mechanical allodynia”, the Total plasma exposure ([12]; 1 mg/kg PO) was 73.06 ± 4.71 nM and the Total plasma exposure ([12]; 10 mg/kg PO) was 1117 ± 84.19 nM. For the same compound, the concentration at 4 h ([12]; 1 mg/kg) was 20.1 ± 5.1 nM, the concentration at 4 h ([12]; 10 mg/kg) was 199 ± 27.3 nM and the “inhibition of all other recombinant human NaV channel isoforms” value [13] was “no inhibition”.
